M4 antag: CHRM4 antagonism in calcium assay. CHO-hM4 cells, ACh EC80, Fluo-8 calcium fluorescence. inhibition, % at 3 µM. hit rate 0.73% among 360,000. AID 624125;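 active = inhibition above its plate's cutoff, the mean inhibition of sample wells plus 3 SD, cut at about 27% in these data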;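 note: 0% = acetylcholine EC80 with DMSO and 100% = DMSO without agonist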
Target sequence (P08173 whole entry, looked up): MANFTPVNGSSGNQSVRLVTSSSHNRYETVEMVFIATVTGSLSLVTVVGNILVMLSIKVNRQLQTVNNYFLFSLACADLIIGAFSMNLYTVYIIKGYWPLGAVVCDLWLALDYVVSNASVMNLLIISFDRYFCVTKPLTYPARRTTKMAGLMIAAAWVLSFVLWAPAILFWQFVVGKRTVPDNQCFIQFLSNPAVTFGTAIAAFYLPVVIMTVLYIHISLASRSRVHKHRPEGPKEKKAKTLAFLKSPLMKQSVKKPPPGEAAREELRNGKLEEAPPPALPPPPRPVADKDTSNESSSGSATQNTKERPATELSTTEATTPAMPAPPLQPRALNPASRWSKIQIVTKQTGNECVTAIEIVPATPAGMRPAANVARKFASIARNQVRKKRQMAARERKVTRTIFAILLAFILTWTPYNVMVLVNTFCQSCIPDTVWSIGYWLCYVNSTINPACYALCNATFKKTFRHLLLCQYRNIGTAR
CHRM4 PAM: positive allosteric modulators of human muscarinic M4 receptor. P08173. CHO-K1 hM4/Gqi5, Fluo-8 calcium fluorescence, ACh EC20; 0% = ACh EC20, 100% = maximal ACh. activation, % at 3 µM. hit rate 0.4% among 360,000;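 active = activation above its plate's cutoff, the mean activation of sample wells plus 3 SD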
CHRM5 PAM: positive allosteric modulators of human muscarinic M5 receptor. P08912. CHO-K1 hM5, Fluo-8 calcium, ACh EC20 PAM; 0% = ACh EC20, 100% = ACh EC100. activation, % at 3 µM. hit rate 0.3% among 360,000. AID 624038;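 active = activation above the run cutoff, the mean activation of all test compounds plus 3 SD, cut at about 18% in these data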
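system = human M5 receptor in CHO-K1 cells | compound = one concentration, 3 µM final (nominal) | schedule = Post-acetylcholine fluorescence recording 140 s | signal = Fluo-8 calcium dye fluorescence, kinetic read | benchmarks = low control EC20 acetylcholine (0%), high control EC100 acetylcholine (100%) | repeats = singlicate, one well per test compound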
CHRM4 agonist: agonists of human muscarinic M4 receptor (CHRM4). AID 624127. P08173. activation, % at 3 µM. CHO-K1 hM4/Gqi5, Fluo-8 calcium fluorescence; vehicle 0%, full acetylcholine response 100%. hit rate 0.14% among 360,000;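 active = activation above the run mean over all test wells plus 3 SD, cut at about 32% in these data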;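 note: peak over basal fluorescence ratio per well then scaled between controls; 0% = DMSO wells and 100% = acetylcholine at EC100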
M5 antag: blocks acetylcholine activation of human M5 receptor; CHO-hM5 cells, Fluo-8 calcium fluorescence, ACh EC80; inhibition, % at 3 µM; hit rate 0.59% among 360,000; AID 624040;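 active = inhibition above a per-plate cutoff, the mean of that plate's test compounds plus 3 SD, cut at about 27% in these data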;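 note: 0% = acetylcholine EC80 with DMSO and 100% = DMSO without agonist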
CHRM5 agonist: CHRM5 agonism in calcium assay | CHO-K1 hM5 cells, Fluo-8 calcium fluorescence; 0% DMSO wells, 100% maximal acetylcholine response | activation, % at 3 µM | hit rate 0.19% among 360,000 | P08912;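 active = activation above the run's mean over test compounds plus 3 SD, cut at about 23% in these data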;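 note: signal is peak over basal fluorescence ratio across the kinetic read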
* marks the source's active call; other numbers are inactive results. Compounds with a hit are over-represented: about 1.8% of the library has one in this group of screens.

SMILES	M4 antag	CHRM4 PAM	CHRM5 PAM	CHRM4 agonist	M5 antag	CHRM5 agonist
N=c1c2c3c(sc2nc2n1CCCCC2)CCCCC3	29*	-24	-12	4	7	-6
Cc1n[nH]c(=O)nc1NC(C)c1ccccc1 (configuration not stated)	28*	15	-4	1	6	1
O=C(NCCCNC(=O)c1cnccn1)c1ccc(Cl)c(Cl)c1	60*	-14	-9	-3	27	-1
Cc1cc(C)nc(NS(=O)(=O)c2ccc(NC(=O)CSc3nc4ccccc4[nH]3)cc2)n1	-1	11	2	0	0	-3
O=C(Cc1ccccc1)NCCc1ccc(Cl)cc1Cl	-15	2	-10	0	8	-3
CC(=O)Nc1ccc(NC(=O)c2nc(S(=O)(=O)Cc3cccc(C)c3)ncc2Cl)cc1	18	-7	-7	0	17	-6
CC1(C(=O)NS(=O)(=O)C2CC2)CCCN(C(=O)c2ccc(F)cc2Cl)C1 (configuration not stated)	-1	5	1	0	1	-1
O=C(COC(=O)c1cc([N+](=O)[O-])ccc1NCCO)Nc1ccc2c(c1)OCO2	-3	-5	-8	4	16	0
CN(C)c1cccc(C(=O)OCC(=O)NC2CCCC2)c1	-4	-2	0	0	-4	-2
COc1ccc(OCCSc2nc3nc(C)cc(C)n3n2)cc1	5	0	1	0	1	4
CC1(Oc2ccccc2-c2ccno2)CCN(Cc2csc3ccccc23)C1 (configuration not stated)	33*	-8	-5	1	4	-1
CCCCNc1c(-c2ccc(Sc3ccc(OC)cc3)cc2)nc2cc(C)ccn12	44*	-13	-13	4	11	-5
COC(=O)C[C@H]1C=C[C@@H](NC(=O)C2CC2)[C@@H](CO)O1	-2	2	20*	0	-8	1
Cc1ccc2c(c1)cc1c(=O)n(CC(=O)NCCCc3ccccc3)nc(C)n12	32*	-10	-11	19	4	3
COc1ccccc1CN1CCNC(=O)C1CC(=O)N(C)C1CCOCC1 (configuration not stated)	-2	3	2	0	0	0
CC1Sc2ccc(C(=O)N(CCc3ccccc3)Cc3ccccc3)cc2NC1=O (configuration not stated)	-21	-3	-1	11	2	10
CCN(CC)S(=O)(=O)c1ccc(N2CCOCC2)c(NC(=O)c2ccc3ccccc3c2)c1	-4	13	1	1	4	1
COc1ccc(NC(=O)Nc2cccc(OC)c2)cc1	5	-1	-3	6	2	2
O=C(Nc1ccccc1C(=O)O)c1cc(S(=O)(=O)Nc2ccccc2)ccc1Cl	-9	16*	12	-2	-4	5
Cc1cccc2c1N(CCOc1ccc(C(C)(C)C)cc1)C(=O)C2=O	6	-11	-12	-3	12	27*
CCOC(=O)/C=C/C(=O)Nc1ccc(Oc2ccccc2)cc1	20	-16	-26	13	36*	-3
COc1ccc(C)c2sc(NC(=O)C3=COCCO3)nc12	-9	36*	6	15	-6	1
O=C(Cn1c2ccccc2c2nc3n(c(=O)c21)CCS3)Nc1ccccc1C(F)(F)F	-7	10	19*	4	8	11
Cc1ccc(Oc2ncccc2CO)cc1	-4	26*	6	2	-15	0
Cc1nc(C)c(-c2ccc(SCC(=O)Nc3ccc(C)c(Cl)c3)nn2)s1	9	0	-1	4	1	-2
SMILES	M4 antag	CHRM4 PAM	CHRM5 PAM	CHRM4 agonist	M5 antag	CHRM5 agonist
C[C@@H](c1ccccc1)N1C[C@@H](COCc2ccccc2)Oc2cc(N3CCC[C@H]3C(N)=O)ccc2S1(=O)=O	-17	4	-6	4	-3	2
COc1ccc(C(O)c2cnc(C)n2Cc2ccccc2)cc1 (configuration not stated)	-16	-2	-2	6	6	-4
CCc1nc2c(OCc3ccccc3C)cccn2c1N(C)C(=O)C1CC1	-19	7	-2	0	-5	-4
CCCN1C(=O)/C(=C/c2ccc(N3CCCC3)c(C)c2)NC1=S	54*	-19	-46	77*	62*	69*
CN(C)CC(=O)N1c2ccccc2Sc2ccc(Cl)cc21	68*	-20	-19	1	95*	-10
O=C(c1ccc(S(=O)(=O)c2cccc(Cl)c2)c([N+](=O)[O-])c1)N1CCN(c2ccccn2)CC1	44*	-27	-32	24	52*	5
CN(C)/C=C/c1onc(-c2c(F)cccc2Cl)c1C#N	0	12	28*	0	10	3
Cn1c(=Nc2ccc(N3CCOCC3)cc2)ccc2ccccc21	21	-5	-21	2	39*	-2
c1ccc(Nc2cccc3ccccc23)cc1	-18	4	-5	-1	1	-1
CN(C)c1ccc(-c2ccnc3c2CC(C)(C(=O)Nc2ccc(Cl)c(C(F)(F)F)c2)O3)cc1 (configuration not stated)	-11	-4	0	-1	-4	-2
CC(=O)N1CCN(C(=O)COc2ccc(N(C)S(=O)(=O)c3cccs3)cc2)CC1	-22	18	20*	2	-1	-1
CSc1nsc(SC)c1C(=O)Nc1ccc(C(C)(C)C)cc1	3	-12	-10	-1	4	-11
O=S(=O)(C/C(=C/CO)S(=O)(=O)c1ccccc1)c1ccccc1	30*	1	2	0	3	0
COC(=O)c1ccc(OCCN2C3=NCCN3c3ccccc32)cc1	40*	-21	-3	1	-5	-8
O=C(Nc1cc(=O)[nH]c2ncnn12)c1ccco1	14	6	0	0	1	0
Cc1ccc(OCCCN2CCC(C(O)(c3ccccc3)c3ccccc3)CC2)cc1	62*	-14	-24	25	77*	2

Source: PubChem BioAssay (The Scripps Research Institute Molecular Screening Center)
